Test results published in ChEMBL document CHEMBL3297714, “Gigantol, a bibenzyl from Dendrobium draconis, inhibits the migratory behavior of non-small cell lung cancer cells” (J Nat Prod, 2014).
Activity calls are given as the source filed them. The calls are words filed in the database; no cut-off is given here.

What was measured:
NCI-H460 [1] = test: Cytotoxicity against human NCI-H460 cells assessed as cell viability at 0 to 20 uM for 12 to 72 hrs by MTT assay; type: functional, cell-based
Outline: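 MTT was added for 4 h at 37 °C, formazan was dissolved in DMSO and read at 570. Viability is given as % of untreated cells. Mean ± SD, n = 4.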

NCI-H460 [2] = test: Effect on Fak expression in human NCI-H460 cells at 0 to 20 uM for 24 hrs by Western blot analysis; type: functional, cell-based
Outline: (§1)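 H460 cells were seeded at 5 × 10^5/well, left overnight, then exposed to 0−20 μM for 24 h. Lysis used Tris-HCl pH 7.5 buffer with Triton X-100, vanadate, NaF, PMSF and protease inhibitors, 40 min on ice. 60 μg protein per lane was run on 10% SDS-PAGE and blotted to nitrocellulose. Primary antibody overnight at 4 °C, then HRP secondary. Chemiluminescence, densitometry, β-actin loading control.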

HaCaT = test: Cytotoxicity against human HaCaT cells assessed as cell migration at 0 to 20 uM after 24 hrs by wound healing assay; type: cell-based
Outline: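 HaCat keratinocytes grown in DMEM with 10% FBS, 2 mM L-glutamine and penicillin/streptomycin. A confluent monolayer was scratched with a 1 mm tip, washed with PBS, and kept in serum-free medium with compound (0−20 μM) for 24 h. The wound was photographed, and the change in wound space was expressed relative to untreated cells.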

[3] = molecular target: RAC-alpha serine/threonine-protein kinase (Homo sapiens) (UniProt P31749); test: Inhibition of Akt phosphorylation at Ser473 in human NCI-H460 cells at 0 to 20 uM for 24 hrs by Western blot analysis; type: cell-based; outline: as §1
NCI-H460 [4] = test: Cytotoxicity against human NCI-H460 cells assessed as cell viability at 100 uM for 24 hrs by MTT assay; type: functional; settings: NCI-H460, 24 h, read-out: Activity
Outline: (§2)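 MTT was given for 4 h at 37 °C, formazan was solubilized in DMSO and absorbance taken at 570. Viability is % of untreated control. IC50 came from four independent experiments. n = 4.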

NCI-H460 [5] = test: Inhibition of human NCI-H460 cells migration at 5 uM after 24 hrs by Boyden chamber assay relative to control; type: functional
Outline: (§3)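 For the Boyden chamber, H460 cells at 5 × 10^4/well were placed on the upper side of an 8 μm Transwell filter in RPMI with 0.1% FBS plus compound (0−20 μM) for 24 h, with 10% FBS below. Non-migrated cells were swabbed off, and underside cells were stained with 10 μg/mL Hoechst 33342 for 30 min and counted per field. n = 4.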

NCI-H460 [6] = test: Inhibition of human NCI-H460 cells migration at 20 uM by wound healing assay; type: functional, cell-based; settings: TDE = time-dependent effect
Outline: (§4)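 H460 cells were seeded at 2.5 × 10^5/well and grown to a monolayer, then scratched with a 1 mm tip and washed with PBS. They were kept in serum-free RPMI with 0−20 μM for 24 h, or ± 20 μM for 24, 48 and 72 h. The wound was photographed, and migration was calculated as the change in wound space divided by that of control. Mean ± SD, n = 4.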

NCI-H460 [7] = test: Cytotoxicity against human NCI-H460 cells assessed as cell viability at < 20 uM for 24 hrs by MTT assay; type: functional, cell-based; outline: as §2
NCI-H460 [8] = test: Decrease in Cdc42 expression in human NCI-H460 cells at 0 to 20 uM for 24 hrs by Western blot analysis; type: functional, cell-based; outline: as §1
NCI-H460 [9] = test: Inhibition of human NCI-H460 cells migration at 5 uM after 24 hrs by wound healing assay; type: functional; settings: NCI-H460, 24 h; outline: as §4
NCI-H460 [10] = test: Effect on unphosphorylated Akt level in human NCI-H460 cells at 0 to 20 uM for 24 hrs by Western blot analysis; type: functional, cell-based; outline: as §1
NCI-H460 [11] = test: Cytotoxicity against human NCI-H460 cells assessed as cell viability for 24 hrs by MTT assay; type: functional, cell-based; settings: NCI-H460, 24 h; outline: as §2
NCI-H460 [12] = test: Induction of apoptosis in human NCI-H460 cells at 50 to 100 uM for 24 hrs by Hoechst-[…]/PI staining based fluorescence microscopic analysis; type: functional, cell-based
Outline: (§5)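 They were stained with 10 μg/mL Hoechst 33342 plus 5 μg/mL propidium iodide for 30 min. Apoptotic (Hoechst-condensed) and necrotic (PI-positive) cells were scored by fluorescence microscopy as % versus untreated control.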

NCI-H460 [13] = test: Inhibition of human NCI-H460 cells invasion at 0 to 20 uM by transwell assay; type: functional, cell-based; settings: TDE = time-dependent effect
Outline: (§6)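 Matrigel-coated Transwell inserts (8 μm pore) were seeded with H460 cells at 1.5 × 10^5/well in RPMI with 0.1% FBS plus compound (0−20 μM), with 10% FBS RPMI in the lower chamber, for 24 or 48 h. Cells that invaded the underside were stained with 10 μg/mL Hoechst 33342 for 30 min and counted per field by fluorescence microscopy. n = 4.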

NCI-H460 [14] = test: Inhibition of human NCI-H460 cells migration after 24 to 72 hrs by wound healing assay; type: functional, cell-based; outline: as §4
NCI-H460 [15] = test: Cytotoxicity against human NCI-H460 cells assessed as cell viability at 50 uM for 24 hrs by MTT assay; type: functional; settings: NCI-H460, 24 h, read-out: Activity; outline: as §2
NCI-H460 [16] = test: Decrease in Cav-1 expression in human NCI-H460 cells at 0 to 20 uM for 24 hrs by Western blot analysis; type: functional, cell-based; outline: as §1
[17] = molecular target: Focal adhesion kinase 1 (Homo sapiens) (UniProt Q05397); test: Inhibition of Fak phosphorylation at Tyr397 in human NCI-H460 cells at 0 to 20 uM for 24 hrs by Western blot analysis; type: cell-based; outline: as §1
NCI-H460 [18] = test: Inhibition of human NCI-H460 cells invasion after 24 hrs by transwell assay; type: functional, cell-based; outline: as §6
NCI-H460 [19] = test: Inhibition of human NCI-H460 cells migration at 20 uM after 24 hrs by wound healing assay; type: functional; settings: NCI-H460, 24 h; outline: as §4
NCI-H460 [20] = test: Decrease in filopodia protrussions in human NCI-H460 cells at 10 to 20 uM for 24 hrs by phalloidin staining based fluorescence microscopic analysis; type: functional, cell-based
Outline: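 H460 cells were seeded at 5 × 10^4/well and treated 24 h (0−20 μM). Cells were fixed in 4% paraformaldehyde, permeabilized with 0.1% Triton X-100 and blocked with 0.2% BSA, then stained with rhodamine-phalloidin (1:100, 15 min) or Hoechst 33342. Filopodia per cell were counted by fluorescence microscopy relative to untreated cells.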

NCI-H460 [21] = test: Inhibition of human NCI-H460 cells migration overexpressing Cav-1 at 20 uM after 24 hrs by wound healing assay; type: functional, cell-based
Outline: (§7)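 H460 cells were stably transfected (Lipofectamine 2000) with Cav-1 expression, Cav-1 shRNA or control plasmid, selected with antibiotic for 30 days and pooled, then passaged twice without G418. Confluent monolayers were scratched with a 1 mm tip and treated with 20 μM for 24 h. Wound-space change was expressed relative to untreated cells. n = 4.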

NCI-H460 [22] = test: Inhibition of human NCI-H460 cells migration at 10 uM after 24 hrs by wound healing assay; type: functional; settings: NCI-H460, 24 h; outline: as §4
NCI-H292 = test: Inhibition of human NCI-H292 cells migration at 0 to 20 uM after 24 hrs by wound healing assay; type: functional, cell-based
Outline: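 NCI-H292 cells in RPMI-1640 with 10% FBS were grown to a confluent monolayer and scratched with a 1 mm tip. They were incubated in serum-free RPMI with 0−20 μM for 24 h. The change in wound space was measured from photographs relative to untreated cells.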

NCI-H460 [23] = test: Induction of necrosis in human NCI-H460 cells at 50 to 100 uM for 24 hrs by Hoechst-[…]/PI staining based fluorescence microscopic analysis; type: functional, cell-based; outline: as §5
NCI-H460 [24] = test: Inhibition of human NCI-H460 cells migration at 20 uM after 24 hrs by Boyden chamber assay relative to control; type: functional; outline: as §3
NCI-H460 [25] = test: Inhibition of human NCI-H460 cells migration at 10 uM after 24 hrs by Boyden chamber assay relative to control; type: functional; outline: as §3
NCI-H460 [26] = test: Cytotoxicity against human NCI-H460 cells assessed as cell viability at 500 uM for 24 hrs by MTT assay; type: functional; settings: NCI-H460, 24 h, read-out: Activity; outline: as §2
NCI-H460 [27] = test: Inhibition of human NCI-H460 cells migration transfected with Cav-1 shRNA at 20 uM after 24 hrs by wound healing assay; type: functional, cell-based; outline: as §7

Chain of Focal adhesion kinase 1 (Homo sapiens) (Q05397 2-1052 limits assumed): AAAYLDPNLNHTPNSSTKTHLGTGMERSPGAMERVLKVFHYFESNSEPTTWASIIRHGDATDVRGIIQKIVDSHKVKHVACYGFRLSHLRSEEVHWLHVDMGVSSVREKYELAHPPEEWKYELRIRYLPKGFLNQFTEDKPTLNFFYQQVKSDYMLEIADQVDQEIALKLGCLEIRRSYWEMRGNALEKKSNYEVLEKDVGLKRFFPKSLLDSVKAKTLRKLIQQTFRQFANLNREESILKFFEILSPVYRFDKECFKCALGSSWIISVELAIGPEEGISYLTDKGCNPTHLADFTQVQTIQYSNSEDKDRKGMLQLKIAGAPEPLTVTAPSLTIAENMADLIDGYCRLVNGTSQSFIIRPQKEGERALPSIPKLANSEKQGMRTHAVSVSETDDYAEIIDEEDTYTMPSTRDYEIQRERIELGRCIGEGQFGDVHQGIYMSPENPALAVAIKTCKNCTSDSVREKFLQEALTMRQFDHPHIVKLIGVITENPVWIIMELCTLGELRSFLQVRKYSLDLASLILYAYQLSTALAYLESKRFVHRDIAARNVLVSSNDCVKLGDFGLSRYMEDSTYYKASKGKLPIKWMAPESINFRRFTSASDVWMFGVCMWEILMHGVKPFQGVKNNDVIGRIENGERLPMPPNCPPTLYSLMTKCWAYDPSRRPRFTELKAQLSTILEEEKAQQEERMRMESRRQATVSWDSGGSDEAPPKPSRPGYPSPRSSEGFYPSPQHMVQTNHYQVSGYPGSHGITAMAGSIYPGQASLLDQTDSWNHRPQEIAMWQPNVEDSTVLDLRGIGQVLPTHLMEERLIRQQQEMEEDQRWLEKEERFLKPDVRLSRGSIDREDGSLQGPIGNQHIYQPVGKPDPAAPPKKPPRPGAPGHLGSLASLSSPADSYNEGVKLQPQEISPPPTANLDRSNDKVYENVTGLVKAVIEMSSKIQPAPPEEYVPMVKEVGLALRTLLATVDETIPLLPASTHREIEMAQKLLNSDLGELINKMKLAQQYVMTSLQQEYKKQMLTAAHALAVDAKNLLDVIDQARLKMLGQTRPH
Chain of RAC-alpha serine/threonine-protein kinase (Homo sapiens) (P31749 whole entry): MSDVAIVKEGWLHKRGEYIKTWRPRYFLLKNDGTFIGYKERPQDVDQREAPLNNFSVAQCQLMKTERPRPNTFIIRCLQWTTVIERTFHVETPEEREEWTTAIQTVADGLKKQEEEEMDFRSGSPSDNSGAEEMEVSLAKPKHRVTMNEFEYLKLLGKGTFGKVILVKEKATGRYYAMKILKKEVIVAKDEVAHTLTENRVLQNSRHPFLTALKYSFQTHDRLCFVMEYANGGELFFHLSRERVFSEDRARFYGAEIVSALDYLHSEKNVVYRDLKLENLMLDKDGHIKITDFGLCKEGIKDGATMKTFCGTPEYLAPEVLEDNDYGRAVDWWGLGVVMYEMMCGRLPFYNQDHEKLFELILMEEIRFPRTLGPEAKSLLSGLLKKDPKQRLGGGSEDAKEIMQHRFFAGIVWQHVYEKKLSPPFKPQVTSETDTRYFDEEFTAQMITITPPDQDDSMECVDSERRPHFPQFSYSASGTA

inhibition [3]: Active
Activity [17]: inactive
SMILES: COc1cc(O)cc(CCc2ccc(O)c(OC)c2)c1 [GIGANTOL]
Activity (NCI-H460 [1]): inactive
Activity (NCI-H460 [2]): inactive
Activity (HaCaT): Non-toxic
viability at 100 µM (NCI-H460 [4]): 80%
fold change (FC) (NCI-H460 [5]): 0.7
inhibition (NCI-H460 [6]): tde
Activity (NCI-H460 [7]): inactive
inhibition (NCI-H460 [8]): Active
inhibition at 5 µM (NCI-H460 [9]): 30%
Activity (NCI-H460 [10]): inactive
IC50 (NCI-H460 [11]): 248 µM
Activity (NCI-H460 [12]): Active
inhibition (NCI-H460 [13]): tde
inhibition (NCI-H460 [14]): Dose-dependent effect
viability at 50 µM (NCI-H460 [15]): 83%
inhibition (NCI-H460 [16]): Active
inhibition (NCI-H460 [18]): Dose-dependent effect
inhibition at 20 µM (NCI-H460 [19]): 70%
inhibition (NCI-H460 [20]): Active
inhibition (NCI-H460 [21]): Active
inhibition at 10 µM (NCI-H460 [22]): 50%
inhibition (NCI-H292): Active
Activity (NCI-H460 [23]): inactive
fold change (FC) (NCI-H460 [24]): 0.3
fold change (FC) (NCI-H460 [25]): 0.4
viability at 500 µM (NCI-H460 [26]): 20%
inhibition (NCI-H460 [27]): Active
